Results on 14 compounds are retold here after ChEMBL document CHEMBL1125914, “Activity of acyclic 6-(phenylselenenyl)pyrimidine nucleosides against human immunodeficiency viruses in primary lymphocytes” (J Med Chem, 1991).

A short description of data set [1]: The compound was tested for toxicity in Vero cells. Format: cell-based. As to conditions: Chlorocebus sabaeus (African green monkey).
Data set [2] deals with Vero. The data set can be described thus: Antiviral activity against Vero cells, infected with HSV-1. The data set is classed as functional, cell-based. As to conditions: Chlorocebus sabaeus. Put shortly: (§1)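 Plaque reduction assay in Vero cells infected with HSV-1 strain F. Median effective concentration taken from the concentration-response curve by the Chou–Talalay median-effect method.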

A short description of data set [3]: Antiviral activity against human peripheral blood mononuclear cells, infected with HIV-1(strain LAV). Format: functional. Put shortly: (§2)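 Primary human PBM cells infected with virus and exposed to compound. Virus in cell supernatant was quantified on day 6 post-infection by reverse transcriptase assay using poly(rA)n-oligo(dT)12-18 template-primer on disrupted virions. EC50 derived from the concentration-response curve by the Chou–Talalay median-effect method.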

Data set [4] can be described thus: Antiviral activity against human peripheral blood mononuclear cells, infected with HIV-1(strain LAV). The data set is classed as functional. Put shortly: (§3)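 Human PBM cells were infected with HIV-1 strain LAV or HIV-2 strain ROD-2. On day 6 after infection, virus in the cell supernatant was quantitated by reverse transcriptase assay using poly(rA)n-oligo(dT)12-18 as template-primer. EC50 was derived from the concentration-response curve by the Chou–Talalay median-effect method.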

Data set [5] can be described thus: The compound was tested for toxicity in Vero cells. Format: cell-based. The note with it: Chlorocebus sabaeus (African green monkey).
The nature of data set [6]: The compound was tested for toxicity in peripheral blood mononuclear cells. The data set is classed as functional, Homo sapiens.
Another data set concerns Nucleic Acid. The data set can be described thus: Inhibitory activity against DNA polymerase-alpha derived from peripheral blood mononuclear cells. More on the design: species or system Homo sapiens. The procedure, abridged: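 Selectivity counter-screen against DNA polymerase α purified from human PBM cells. Median inhibitory concentration derived from the concentration-response curve by the Chou–Talalay median-effect method.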

Data set [7] relates to Vero. The data set can be described thus: Antiviral activity against Vero cells, infected with HSV-1. The data set is classed as functional, cell-based. The note with it: Chlorocebus sabaeus. Put shortly:
as §1

Data set [8] is described as follows: Antiviral activity against human peripheral blood mononuclear cells, infected with HIV-2(strain ROD-2). Format: functional. Put shortly:
as §3

The nature of data set [9]: The compound was tested for toxicity in peripheral blood mononuclear cells. Format: functional, Homo sapiens.
Data set [10] addresses T1, Human immunodeficiency virus type 1 reverse transcriptase (Human immunodeficiency virus 1, UniProt Q72547). The data set can be described thus: Inhibition of HIV-1 reverse transcriptase.
Data set [11] is described as follows: Antiviral activity against human peripheral blood mononuclear cells, infected with HIV-2(strain ROD-2). The data set is classed as functional. Put shortly: as §2
For data set [12], the target named is T1, Human immunodeficiency virus type 1 reverse transcriptase. The data set can be described thus: Inhibition of HIV-1 reverse transcriptase recombinant p66.

The compound `O=c1[nH]c(=O)n(COCCO)cc1Cl` registered a half-inhibitory concentration (IC50) in data set [1] of over 100 µM. Moreover, the concentration for a half-maximal effect (EC50) (with Vero [2]; in data set [3]) was over 100 µM throughout.

For the compound `O=c1[nH]c(=O)n(COCCO)c([Se]c2ccccc2)c1Cl`, the EC50 in [4] was 3.1 µM; in the data set on Vero [7], over 100 µM; in data set [8] it was 7.9 µM. The IC50 in data set [5] was 7.5 µM; in data set [6] it was over 100 µM; in the data set with Nucleic Acid, over 100 µM.

In the case of `Cc1c([Se]c2ccccc2)n(COCCO)c(=O)[nH]c1=O`, the EC50 in data set [4] was 0.96 µM; in the data set with Vero [7], over 100 µM; in [8], 25.6 µM. Moreover, the half-inhibitory concentration (IC50) in data set [5] was over 100 µM; in data set [6], over 200 µM; in the data set on Nucleic Acid it was over 100 µM.

On to `Cc1c([Se]c2ccccc2)n(COCCO)c(=S)[nH]c1=O`, for which the values for the EC50 (in [4]; in the data set on Vero [7]; in [8]) were 2.8 µM, over 100 µM and 5.8 µM, respectively. The half-inhibitory concentration (IC50) in data set [5] was 60.7 µM; in data set [6], over 100 µM; in the data set on Nucleic Acid, over 100 µM.

Consider `O=c1ccn(COCCO)c(=O)[nH]1`, for which the EC50 (in data set [4]; in the data set on Vero [7]) was over 100 µM in each case. The IC50 in data set [5] and in [6] was over 100 µM in each case.

Turning to `O=c1cc([Se]c2ccccc2)n(COCCO)c(=O)[nH]1`, the concentration giving a half-maximal response (EC50) in data set [4] was 13 µM; with Vero [7] it was over 200 µM; in data set [8], 9.6 µM. Further, the IC50 (in data set [5]; in data set [6]; in the data set on Nucleic Acid) was over 100 µM each time.

Take `Cc1cn(COCCO)c(=O)[nH]c1=O`: the 50% inhibitory concentration (IC50) in data set [1] and in data set [9] was over 100 µM throughout. The half-maximal effective concentration (EC50) (with Vero [2]; in data set [3]) was over 100 µM in each case.

For the compound `O=c1[nH]c(=O)n(COCCO)cc1F`, the IC50 in data set [1] is over 100 µM; in [9] it was 67 µM. Moreover, the EC50 (in the data set on Vero [2]; in [3]) was over 100 µM throughout.

As to `O=c1[nH]c(=O)n(COCCO)cc1Br`, the IC50 in data set [1] is over 100 µM; in data set [9], 100 µM. Also, the EC50 (with Vero [2]; in [3]) was over 100 µM each time.

Turning to `Cc1cn(COCCO)c(=S)[nH]c1=O`, the IC50 in data set [1] and in data set [9] was over 100 µM in each case. In addition, the concentration giving a half-maximal response (EC50) (in the data set with Vero [2]; in [3]) was over 100 µM in each case.

For the compound `O=c1[nH]c(=O)n(COCCO)c([Se]c2ccccc2)c1F`, the EC50 was 2 µM in data set [4], over 100 µM in the data set on Vero [7] and 9.1 µM in data set [8]. In addition, the figures for the half-inhibitory concentration (IC50) (in data set [5]; in data set [6]; in the data set with Nucleic Acid) were 25.7 µM, over 100 µM and over 100 µM, respectively.

In the case of `O=c1[nH]c(=O)n(COCCO)c([Se]c2ccccc2)c1Br`, the concentration for a half-maximal effect (EC50) in [4] is 3.7 µM; in the data set with Vero [7], over 100 µM; in data set [8], 2 µM. For the same compound, the half-inhibitory concentration (IC50) in data set [5] was 8.2 µM; in data set [6] it was over 100 µM; in the data set with Nucleic Acid, over 100 µM.

For the compound `Cc1c(Sc2ccccc2)n(COCCO)c(=O)[nH]c1=O` [HEPT], the IC50 in data set [1] is over 100 µM; in the data set with Nucleic Acid it was over 100 µM; in data set [9], over 100 µM; in data set [10] it was 17.5 µM. In addition, the concentration for a half-maximal effect (EC50) is over 100 µM in the data set with Vero [2], 5.3 µM in data set [3] and over 100 µM in [11].

Regarding `Cc1cn([C@H]2C[C@H](N=[N+]=[N-])[C@@H](CO)O2)c(=O)[nH]c1=O` [ZIDOVUDINE], the concentration for half-maximal inhibition (IC50) is under 0.1 µM in [12], 26 µM in data set [5], over 100 µM in [6] and over 100 µM with Nucleic Acid. Further, the figures for the EC50 (in data set [4]; in the data set on Vero [7]; in data set [8]) were 0.004 µM, over 100 µM and under 0.002 µM, respectively.
